# TRPC4 act: TRPC4 (mouse) channel activation; Q9QUQ5; HEK293 TRPC4beta/mu-opioid, Fluo4 calcium fluorescence; active compounds read high; 310,000 compounds, 0.49% hits; AID 2237; B-score at 10 µM;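 active = B-score above 5 SD of library B-scores, and initial fluorescence ratio not above library mean plus 5 SD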;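 note: positive B-score marks a calcium rise read as TRPC4 activation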
# Target sequence (Q9QUQ5 whole entry, looked up): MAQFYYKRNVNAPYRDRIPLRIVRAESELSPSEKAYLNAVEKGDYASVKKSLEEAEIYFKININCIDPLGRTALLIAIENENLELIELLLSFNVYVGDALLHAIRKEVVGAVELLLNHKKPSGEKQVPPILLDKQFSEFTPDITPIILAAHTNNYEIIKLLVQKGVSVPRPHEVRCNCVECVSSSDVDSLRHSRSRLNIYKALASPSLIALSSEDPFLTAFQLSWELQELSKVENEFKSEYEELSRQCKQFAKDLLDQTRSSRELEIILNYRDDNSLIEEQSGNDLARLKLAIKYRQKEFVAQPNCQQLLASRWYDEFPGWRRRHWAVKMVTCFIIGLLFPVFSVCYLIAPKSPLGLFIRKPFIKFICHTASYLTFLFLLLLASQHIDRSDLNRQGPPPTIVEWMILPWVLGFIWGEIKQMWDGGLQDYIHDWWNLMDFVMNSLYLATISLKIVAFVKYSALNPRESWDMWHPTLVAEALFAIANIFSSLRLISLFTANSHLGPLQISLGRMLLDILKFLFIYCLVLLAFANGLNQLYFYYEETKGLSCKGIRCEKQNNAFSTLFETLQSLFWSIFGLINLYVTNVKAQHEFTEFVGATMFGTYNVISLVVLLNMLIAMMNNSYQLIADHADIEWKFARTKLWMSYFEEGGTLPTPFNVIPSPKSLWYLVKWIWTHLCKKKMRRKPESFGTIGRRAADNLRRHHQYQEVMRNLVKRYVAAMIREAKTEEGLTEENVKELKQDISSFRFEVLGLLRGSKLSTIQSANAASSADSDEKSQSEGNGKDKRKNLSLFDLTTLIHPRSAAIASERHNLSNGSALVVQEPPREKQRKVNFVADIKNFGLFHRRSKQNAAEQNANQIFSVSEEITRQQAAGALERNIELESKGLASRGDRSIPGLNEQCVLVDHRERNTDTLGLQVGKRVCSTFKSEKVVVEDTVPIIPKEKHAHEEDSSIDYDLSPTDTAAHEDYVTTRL
#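 Assay system – TRPC4beta and mu-opioid receptor HEK293 stable cells · Measured by – Fluo4 fluorescence, kinetic · Schedule – dye loading 45 min room temperature, 110 s kinetic read · Read-out – B-scored integrated calcium fluorescence ratio · Controls – buffer and maximal DAMGO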
# TRPC4 inh: TRPC4 (mouse) channel inhibition; Q9QUQ5; HEK293 TRPC4beta/mu-opioid, DAMGO-evoked Fluo4 calcium flux; active compounds read low; B-score at 10 µM; 300,000 compounds, 0.39% hits; AID 2247;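 active = B-score over 3 SD under the library average, no early fluorescence shift, positive overall ratio signal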
#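 Assay system: HEK293 cells with stable TRPC4beta plus mu-opioid receptor expression. Dosing: single dose. Measured by: Fluo4 Ca2+ flux fluorescence. Also added: DAMGO in two steps, submaximal then maximal. Read-out: B score from integrated Fluo4 fluorescence ratio.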
# TRPC6 inhibitor: mouse TRPC6 channel inhibition; 310,000 compounds, 1.1% hits; B-score at 10 µM; HEK293-TRPC6, membrane potential dye, ACh-evoked depolarization; active compounds read low; Q61143;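 active = B-score under library mean minus 3 SD, initial fluorescence not abnormally high, positive integrated signal ratio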;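 note: B-score derived from integrated fluorescence ratio over the kinetic read; more negative B-score means stronger inhibition of depolarization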
# TRPC4 PAM: allosteric potentiators of mouse TRPC4 channel; HEK293 TRPC4beta/mu-opioid, DAMGO EC20, Fluo-4 Ca2+ flux; active compounds read high; B-score at 10 µM; 310,000 compounds, 0.42% hits; AID 2227;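 active = B-score of calcium response area above 5 SD of library B-scores, with initial fluorescence ratio within 5 SD of library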;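 note: B-score of integrated fluorescence ratio over time as area under calcium response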
# TRPC6 activator: activates the mouse TRPC6 cation channel | AID 2550 | 310,000 compounds, 0.13% hits | B-score at 10 µM | HEK293-TRPC6 membrane potential dye fluorescence; active compounds read high | Q61143;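 active = B-score of the integrated fluorescence ratio above library mean plus 3 SD, and starting fluorescence ratio within library mean plus 5 SD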;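 note: higher score means more depolarization so channel activation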
# Active calls of the source: *; i = inactive; . = not tested or not shown. Hits are enriched below; roughly 2.3% of the tested compounds scored in any of these assays.
SMILES,TRPC4 act,TRPC4 inh,TRPC6 inhibitor,TRPC4 PAM,TRPC6 activator
CN1CCCC(OC(=O)c2cccc(Cl)c2)C1 (stereo unspecified),45*,i,i,12*,i
Cc1cccc(NC(=O)c2cc3c(=O)n4ccccc4nc3s2)c1,i,i,i,i,i
Cc1cccn2c(=O)c3cc(C(=O)NCCc4ccccc4)c(=N)n(Cc4ccco4)c3nc12,i,i,i,i,i
FC(F)(F)c1cnc(N2CCN(C(=S)NCc3ccccc3)CC2)c(Cl)c1,i,i,i,i,i
CN(C)CCCN(C(=O)c1ccc(C(=O)c2ccccc2)cc1)c1nc2ccc(F)cc2s1,121*,i,i,i,i
COc1ccc(Cl)cc1NC(=O)CN1CCc2ccccc21,i,i,i,i,i
Cc1cc(C)c2nc(N3CCC(C(=O)NCC4CCCO4)CC3)sc2c1 (stereo unspecified),i,i,i,i,i
CCCCn1c2ccc(F)cc2c2nnc(SCCN3CCOCC3)nc21,i,i,i,i,i
Cc1csc(CNC(=O)c2ccc(OC3CCN(CCc4ccccc4)CC3)cc2)n1,i,i,i,i,i
COCCNC(=O)C1CC(c2ccccc2C(F)(F)F)=NO1 (stereo unspecified),i,i,i,i,i
C=CCOn1c(=O)c(-c2ccc(F)cc2)[n+]([O-])c2ccccc21,i,i,i,i,i
Cc1ccnc(NC(=O)Cn2cc([N+](=O)[O-])cn2)c1,i,-8*,i,i,i
O=C(CN1CCN(S(=O)(=O)c2ccc(Br)cc2)CC1)N/N=C/c1ccncc1,i,i,i,15*,i
CN(Cc1nc(-c2ccc3c(c2)OCO3)no1)CC1(N2CCOCC2)CCCCC1,i,i,i,35*,i
CCOC(=O)CNC(=O)Cn1cnc2c(nnn2-c2cccc(Cl)c2)c1=O,i,.,i,i,i
Cc1sc(NC(=O)CN2CCOCC2)c(C#N)c1C,i,i,i,i,i
CCC1CCCCN1S(=O)(=O)c1ccc(C(=O)Nc2nnc(-c3ccccc3Cl)o2)cc1 (stereo unspecified),65*,i,i,i,i
CCC(C)C(NC(=O)OCc1ccccc1)C(=O)NCC(c1ccccc1)N(C)C (stereo unspecified),i,-5*,i,i,i
CSc1ccc(CN(C)CCc2ccccn2)cc1,i,i,i,i,i
O=C(Cc1cccc(F)c1F)NC1CCCN(Cc2ccc(Cl)cc2)C1 (stereo unspecified),106*,i,i,i,i
CC(C)(C)C1=C(C#N)C(c2cc3c(cc2Br)OCO3)C(C#N)=C(N)O1 (stereo unspecified),i,i,i,i,i
Cc1oc(-c2ccc(Cl)cc2)nc1CN1CCCC(C(=O)NC2CC2)C1 (stereo unspecified),i,i,i,i,i
O=C(CCN1CCN(Cc2ccccc2)CC1)Nc1ccc(OCc2ccccc2)cc1,i,i,i,15*,i
CN(CC(=O)Nc1c(Cl)cccc1Cl)C(=O)CC1Sc2ccccc2NC1=O (stereo unspecified),i,-6*,i,i,i
CC(=O)c1c(C)[nH]c(C(=O)OCc2cccc(C)c2)c1C,i,i,i,i,i
SMILES,TRPC4 act,TRPC4 inh,TRPC6 inhibitor,TRPC4 PAM,TRPC6 activator
O=C(CCn1c(=S)[nH]c2cc3c(cc2c1=O)OCO3)NCc1ccccc1Cl,i,i,i,i,i
COc1ccc(C(CCN2CCCCC2)c2c(OC)cc(OC)c3c(-c4ccccc4)cc(=O)oc23)cc1 (stereo unspecified),i,i,i,i,i
CC(C)OC(=O)c1c2nc3ccccc3nc2n2c1[nH]c(=O)c1ccccc12,i,i,i,10*,i
Cc1cccc(CN2CCCC(C(=O)Nc3ccccc3Oc3cccnc3)C2)c1 (stereo unspecified),i,-6*,i,i,i
COc1cc2c(cc1OC)C(c1ccccc1)=NCC2,i,i,i,i,i
O=C(CSc1nnc(-c2ccccc2)o1)c1ccc2c(c1)OCCO2,i,-6*,i,i,i
CN(C)CCNc1ncnc2ccccc12,i,i,i,11*,i
CN(NS(=O)(=O)c1ccccc1)c1nc2ccccc2nc1C(F)(F)F,i,i,i,i,i
COc1ccc(/C=C(\C#N)C(=O)C(C)(C)n2cncn2)cc1,i,i,i,i,i
Cc1csc(NC(=O)CS(=O)(=O)Cc2ccccc2)n1,i,i,i,i,i
O=C(Nc1ccnn1C1CCN(Cc2c[nH]c3ccccc23)CC1)c1ccccc1,i,i,i,i,i
O=C(COc1ccc(Br)cc1Cl)c1ccc[nH]1,i,-6*,i,i,i
CCN(Cc1ccccc1)S(=O)(=O)c1ccc(C(=O)N(CCCN(C)C)c2nc3c(F)cccc3s2)cc1,112*,i,i,i,i
CSCC[C@H](NC(=O)[C@H](Cc1ccccc1)n1c(=O)[nH]c2ccccc2c1=O)C(=O)N[C@@H](Cc1ccccc1)C(=O)O,i,i,i,i,i
O=S(=O)(Cc1ccccc1)N1CCC(c2nc(-c3cccs3)no2)CC1,i,i,i,17*,i
Fc1ccc(NC(=S)NCCc2ccccn2)cc1,213*,i,i,i,i
N=C1c2ccccc2CN1NC(=O)c1cccc(S(=O)(=O)N2CCOCC2)c1,i,i,i,i,i
CCOC(=O)CC1(NC(=O)c2cc(COc3cccc(OC)c3)on2)CCCCC1,i,i,i,i,i
COc1ccc(N2CCN(CCCNC(=O)c3ccc(CS(=O)(=O)c4ccc(OC)cc4)o3)CC2)cc1,i,-6*,i,i,i
CN(C)CCOC(=O)C1(c2ccccc2)CCOCC1,i,i,i,11*,i
COc1ccc(C(=O)Nc2ccccc2N2CCCC2)cc1,i,i,i,i,i
Cc1ccccc1N(C(=O)c1snc(C(N)=O)c1N)C(C(=O)NCC1CCCO1)c1ccc(F)cc1 (stereo unspecified),i,-6*,i,i,i
CCOC(=O)c1c(-c2cccc([N+](=O)[O-])c2)csc1N,i,i,i,i,i
O=C(O)Cc1sc(NC2CCCCC2)nc1-c1ccc(Cl)cc1,i,i,i,i,i
Clc1ccc(OCCCN2CCCC2)cc1Cl,i,i,i,11*,i
COc1ccccc1CC(=O)N(CCC#N)CCC#N,i,i,i,i,i
COc1ccc(/C=C/CN2CCCC(C(=O)c3ccc(OC)c(F)c3)C2)cc1 (stereo unspecified),131*,i,i,i,i
